According to ChEMBL document CHEMBL3232844, “Synthesis and structure activity relationships of schweinfurthin indoles” (2014):

Legend:
Assay type in all cases: functional
MDA-MB-435 = test: Cytotoxicity against human MDA-MB-435 cells
Summary of the method: (§1)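 Tested in a 60-cell-line human tumor panel screen; the read-out is growth inhibition, reported as GI50 for each cell line.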

HCT-116 = test: Cytotoxicity against human HCT116 cells; summary of the method: as §1
SK-MEL-2 = test: Cytotoxicity against human SK-MEL-2 cells; summary of the method: as §1
[1] = Cytotoxicity against human HCT15 cells; summary of the method: as §1
[2] = Cytotoxicity against human NCI-ADR-RES cells; summary of the method: as §1
[3] = Cytotoxicity against human OVCAR4 cells; summary of the method: as §1
RXF 393 = test: Cytotoxicity against human RXF393 cells; summary of the method: as §1
KM12 = test: Cytotoxicity against human KM12 cells; summary of the method: as §1
CAKI-1 = test: Cytotoxicity against human Caki1 cells; summary of the method: as §1
TK-10 = test: Cytotoxicity against human TK10 cells
Summary of the method: (§2)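 Cell line run as part of the 60-cell-line screening panel; growth inhibition was reported as a GI50 for each line.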

SF-295 = test: Cytotoxicity against human SF295 cells; summary of the method: as §1
CCRF-CEM = test: Cytotoxicity against human CCRF-CEM cells
[4] = Cytotoxicity against human OVCAR8 cells; summary of the method: as §1
IGROV-1 = test: Cytotoxicity against human IGROV1 cells; summary of the method: as §1
SN12C = test: Cytotoxicity against human SN12C cells; summary of the method: as §1
NCI-H322M = test: Cytotoxicity against human NCI-H322M cells; summary of the method: as §1
DU-145 = test: Cytotoxicity against human DU145 cells; summary of the method: as §1
SNB-75 = test: Cytotoxicity against human SNB75 cells; summary of the method: as §2
HL-60(TB) = test: Cytotoxicity against human HL-60(TB) cells
Summary of the method: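 Tested within the NCI 60-cell-line screen, with GI50 as the read-out. Values are the average of two independent experiments. The lowest concentration tested was 10 nM.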

SF-539 = test: Cytotoxicity against human SF539 cells; summary of the method: as §1
A498 = test: Cytotoxicity against human A498 cells; summary of the method: as §1
SNB-19 = test: Cytotoxicity against human SNB19 cells; summary of the method: as §1
SK-OV-3 = test: Cytotoxicity against human SKOV3 cells; summary of the method: as §1
BT-549 = test: Cytotoxicity against human BT549 cells; summary of the method: as §1
[5] = Cytotoxicity against human UACC257 cells; summary of the method: as §2
HOP-62 = test: Cytotoxicity against human HOP62 cells; summary of the method: as §1
COLO 205 = test: Cytotoxicity against human COLO205 cells; summary of the method: as §1
NCI-H226 = test: Cytotoxicity against human NCI-H226 cells; summary of the method: as §1
ACHN = test: Cytotoxicity against human ACHN cells; summary of the method: as §1
HT-29 = test: Cytotoxicity against human HT-29 cells; summary of the method: as §1
A549 = test: Cytotoxicity against human A549 cells; summary of the method: as §1
NCI-H23 = test: Cytotoxicity against human NCI-H23 cells; summary of the method: as §1
MDA-MB-468 = test: Cytotoxicity against human MDA-MB-468 cells; summary of the method: as §1
K562 = test: Cytotoxicity against human K562 cells; summary of the method: as §1
[6] = Cytotoxicity against human UACC62 cells; summary of the method: as §2
M14 = test: Cytotoxicity against human M14 cells; summary of the method: as §1
LOX IMVI = test: Cytotoxicity against human LOXIMVI cells; summary of the method: as §1
SF-268 = test: Cytotoxicity against human SF268 cells; summary of the method: as §1
[7] = Cytotoxicity against human UO31 cells; summary of the method: as §2
SR = test: Cytotoxicity against human SR cells; summary of the method: as §2
MDA-MB-231 = test: Cytotoxicity against human MDA-MB-231 cells; summary of the method: as §1
786-0 = test: Cytotoxicity against human 786-0 cells; summary of the method: as §1
HCC 2998 = test: Cytotoxicity against human HCC2998 cells; summary of the method: as §1
[8] = read-out: pLC50 (the source's name) (converted)

COc1cc(/C=C/c2cc(O)c3c(C/C=C(\C)CCC=C(C)C)c[nH]c3c2)cc2c1O[C@]1(C)CC[C@@H](O)C(C)(C)[C@H]1C2
GI50 (MDA-MB-435): 4.07 µM | CC50 (MDA-MB-435; [8]): > 100 µM | TGI (MDA-MB-435; read-out: pTGI (converted)): > 100 µM | GI50 (HCT-116): 1.38 µM | CC50 (HCT-116; [8]): > 100 µM | TGI (HCT-116; read-out: pTGI (converted)): 22.9 µM | GI50 (SK-MEL-2): 0.871 µM | CC50 (SK-MEL-2; [8]): > 100 µM | TGI (SK-MEL-2; read-out: pTGI (converted)): 18.2 µM | GI50 ([1]; HCT-15): 0.741 µM | CC50 ([1]; HCT-15, read-out: pLC50 (the source's name) (converted)): 53.7 µM | TGI ([1]; HCT-15, read-out: pTGI (converted)): 6.76 µM | GI50 [2]: 46.8 µM | CC50 [2, 8]: > 100 µM | TGI ([2]; read-out: pTGI (converted)): > 100 µM | GI50 ([3]; OVCAR-4): 6.46 µM | CC50 ([3]; OVCAR-4, read-out: pLC50 (the source's name) (converted)): > 100 µM | TGI ([3]; OVCAR-4, read-out: pTGI (converted)): > 100 µM | GI50 (RXF 393): 0.0661 µM | LC50 (RXF 393): 3.63 µM | TGI (RXF 393; read-out: pTGI (converted)): 0.309 µM | GI50 (KM12): 0.525 µM | CC50 (KM12; [8]): 5.37 µM | TGI (KM12; read-out: pTGI (converted)): 1.78 µM | GI50 (CAKI-1): 0.447 µM | LC50 (CAKI-1): 7.76 µM | TGI (CAKI-1; read-out: pTGI (converted)): 1.82 µM | GI50 (TK-10): 16.6 µM | LC50 (TK-10): > 100 µM | TGI (TK-10; read-out: pTGI (converted)): > 100 µM | GI50 (SF-295; read-out: GI50): 0.11 µM | GI50 (SF-295; read-out: pGI50 (converted)): 0.112 µM | CC50 (SF-295; [8]): 2.88 µM | TGI (SF-295; read-out: pTGI (converted)): 0.417 µM | GI50 (CCRF-CEM): 0.724 µM | CC50 (CCRF-CEM; [8]): > 100 µM | TGI (CCRF-CEM; read-out: pTGI (converted)): > 100 µM | GI50 ([4]; OVCAR-8): 72.4 µM | CC50 ([4]; OVCAR-8, read-out: pLC50 (the source's name) (converted)): > 100 µM | TGI ([4]; OVCAR-8, read-out: pTGI (converted)): > 100 µM | GI50 (IGROV-1): 1.62 µM | CC50 (IGROV-1; [8]): > 100 µM | TGI (IGROV-1; read-out: pTGI (converted)): > 100 µM | GI50 (SN12C): 60.3 µM | LC50 (SN12C): > 100 µM | TGI (SN12C; read-out: pTGI (converted)): > 100 µM | GI50 (NCI-H322M): 60.3 µM | CC50 (NCI-H322M; [8]): > 100 µM | TGI (NCI-H322M; read-out: pTGI (converted)): > 100 µM | GI50 (DU-145): 5.37 µM | LC50 (50% lethal concentration) (DU-145): > 100 µM | TGI (DU-145; read-out: pTGI (converted)): > 100 µM | GI50 (SNB-75): 0.245 µM | CC50 (SNB-75; [8]): > 100 µM | TGI (SNB-75; read-out: pTGI (converted)): 3.63 µM | GI50 (HL-60(TB)): 0.398 µM | CC50 (HL-60(TB); [8]): > 100 µM | TGI (HL-60(TB); read-out: pTGI (converted)): 12.3 µM | GI50 (SF-539): 0.229 µM | CC50 (SF-539; [8]): 6.03 µM | TGI (SF-539; read-out: pTGI (converted)): 1.45 µM | GI50 (A498): 1.2 µM | CC50 (A498; [8]): > 100 µM | TGI (A498; read-out: pTGI (converted)): 9.77 µM | GI50 (SNB-19): 2.45 µM | CC50 (SNB-19; [8]): > 100 µM | TGI (SNB-19; read-out: pTGI (converted)): > 100 µM | GI50 (SK-OV-3): 5.13 µM | LC50 (SK-OV-3): > 100 µM | TGI (SK-OV-3; read-out: pTGI (converted)): > 100 µM | GI50 (BT-549): 0.525 µM | CC50 (BT-549; [8]): > 100 µM | TGI (BT-549; read-out: pTGI (converted)): > 100 µM | GI50 ([5]; UACC-257): 9.12 µM | CC50 ([5]; UACC-257, read-out: pLC50 (the source's name) (converted)): > 100 µM | TGI ([5]; UACC-257, read-out: pTGI (converted)): 49 µM | GI50 (HOP-62): 0.794 µM | CC50 (HOP-62; [8]): 8.71 µM | TGI (HOP-62; read-out: pTGI (converted)): 2.75 µM | GI50 (COLO 205): 0.331 µM | CC50 (COLO 205; [8]): 6.31 µM | TGI (COLO 205; read-out: pTGI (converted)): 1.02 µM | GI50 (NCI-H226): 24 µM | CC50 (NCI-H226; [8]): > 100 µM | TGI (NCI-H226; read-out: pTGI (converted)): > 100 µM | GI50 (ACHN): 7.24 µM | LC50 (concentration killing 50% of cells) (ACHN): > 100 µM | TGI (ACHN; read-out: pTGI (converted)): > 100 µM | GI50 (HT-29): 0.219 µM | CC50 (HT-29; [8]): 20.4 µM | TGI (HT-29; read-out: pTGI (converted)): 1.66 µM | GI50 (A549): 2.57 µM | CC50 (A549; [8]): > 100 µM | TGI (A549; read-out: pTGI (converted)): > 100 µM | GI50 (NCI-H23): 2.45 µM | CC50 (NCI-H23; [8]): > 100 µM | TGI (NCI-H23; read-out: pTGI (converted)): 24.5 µM | GI50 (MDA-MB-468): 2 µM | LC50 (MDA-MB-468): > 100 µM | TGI (MDA-MB-468; read-out: pTGI (converted)): 44.7 µM | GI50 (K562): 0.417 µM | CC50 (K562; [8]): > 100 µM | TGI (K562; read-out: pTGI (converted)): 8.71 µM | GI50 ([6]; UACC-62): 1.26 µM | CC50 ([6]; UACC-62, read-out: pLC50 (the source's name) (converted)): > 100 µM | TGI ([6]; UACC-62, read-out: pTGI (converted)): 4.68 µM | GI50 (M14): 2 µM | CC50 (M14; [8]): > 100 µM | TGI (M14; read-out: pTGI (converted)): 11.2 µM | GI50 (LOX IMVI): 1.26 µM | CC50 (LOX IMVI; [8]): 29.5 µM | TGI (LOX IMVI; read-out: pTGI (converted)): 4.79 µM | GI50 (SF-268): 2.75 µM | CC50 (SF-268; [8]): > 100 µM | TGI (SF-268; read-out: pTGI (converted)): > 100 µM | GI50 ([7]; UO-31): 0.933 µM | LC50 ([7]; UO-31): 8.91 µM | TGI ([7]; UO-31, read-out: pTGI (converted)): 2.95 µM | GI50 (SR): 0.55 µM | CC50 (SR; [8]): > 100 µM | TGI (SR; read-out: pTGI (converted)): 29.5 µM | GI50 (MDA-MB-231): 1.1 µM | LC50 (MDA-MB-231): 85.1 µM | TGI (MDA-MB-231; read-out: pTGI (converted)): 6.31 µM | GI50 (786-0): 0.0468 µM | LC50 (concentration killing 50% of cells) (786-0): 5.62 µM | TGI (786-0; read-out: pTGI (converted)): 1.12 µM | GI50 (HCC 2998): 4.9 µM | CC50 (HCC 2998; [8]): > 100 µM | TGI (HCC 2998; read-out: pTGI (converted)): 36.3 µM
